# ABCG2 inh: inhibitors of human ABCG2 transporter, ABCB1 counter-screen. Q9UNQ0. IgMXP3 cells, JC-1 efflux, flow cytometry. inhibition, % at 6.6 µM. actives 0.1% (n = 190,000). AID 1325;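 active = inhibition above 80%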;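 also: 0% = DMSO and 100% = nicardipine control wells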
#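 Measure – % inhibition of efflux relative to nicardipine and DMSO · Test system – ABCG2 IgMXP3 and barcoded ABCB1 CCRF-Adr cell mix · Control set – nicardipine as high control, DMSO as low control · Compound – one concentration, 6.6 µM final · Signal – flow cytometry of retained JC-1 fluorescence · Timing – 10 min exposure at 25 °C with rotation, no wash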
# PKD1 inh: PKD1 (human) kinase inhibition | PKD1 kinase fluorescence polarization assay | inhibition, % (concentration not given with the values) | actives 0.056% (n = 200,000)
# ABCB1 inh: inhibitors of human ABCB1 transporter, ABCG2 counter-screen; P08183; CCRF-Adr cells, JC-1 efflux, flow cytometry; inhibition, % at 6.6 µM; actives 0.067% (n = 190,000); AID 1326; in the data active = inhibition above about 40%;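 also: 0% = vehicle and 100% = reference inhibitor; higher value means more JC-1 retained so stronger ABCB1 efflux block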
# GSH bead fluor: compound fluoresces at 488/530 nm on GSH beads; GSH beads flow cytometry, compound fluorescence 488/530 nm; stronger effect = higher value; fluorescence (KMESF) at 10 µM; actives 0.25% (n = 190,000); AID 1776; in the data active = fluorescence above about 89;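 also: glutathione beads carrying GST-tagged Bcl family fusion proteins plus one bare bead set; values are compound well signal with DMSO vehicle wells as background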
# Lmaj promast: Leishmania major promastigote growth inhibition; Leishmania major promastigotes, resazurin fluorescence viability; actives 9% (n = 200,000); inhibition, % at 10 µM;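 also: promastigotes grown with compound for 44 hours at 28 °C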
# Avidin bead fluor: compound fluoresces at 488/530 nm on avidin beads; AID 1775; compound fluorescence 488/530 nm, flow cytometry; stronger effect = higher value; actives 0.38% (n = 220,000); fluorescence (KMESF) at 10 µM; in the data active = fluorescence above about 47
# Active calls of the source: *; x = no result shown. The sample as a whole holds a higher share of hits than the screen did. Rule as the data show it, unless noted: active = inhibition above about 50%; inactive = the rest.
SMILES,ABCG2 inh,PKD1 inh,ABCB1 inh,GSH bead fluor,Lmaj promast,Avidin bead fluor
O=C(NCCCN1CCOCC1)C1Cc2c(ccc3ccccc23)O1 (stereo not given),0,-6,0,11,69*,26
COc1cccc(C2=NNC(=NCc3ccccc3)SC2)c1,-1,-3,0,12,32,36
O=C(CSc1ncnc2c1sc1ccccc12)Nc1ccc(Br)cc1,-3,-15,-1,5,60*,15
CCc1ccc2c(c1)C(c1ccc([N+](=O)[O-])cc1)=NNC(c1ccc(C)cc1)=N2,30,-1,2,6,85*,13
Cc1ccccc1NC(=O)COC(=O)CCc1ccccc1,2,-3,1,22,-6,26
Cc1cccc(C)c1NC(=O)C(C)c1ccc(-c2ccccc2)c(F)c1 (stereo not given),7,-1,1,16,100*,24
Cc1ccc2[nH]c(=O)c(CN(CC3CCCO3)C(=O)c3ccncc3)cc2c1 (stereo not given),1,-4,0,13,70*,12
O=C(NC1CCCC1)c1ccccc1OCc1ccccc1,2,-2,1,11,-2,26
COc1ccc(Nc2nnc(-c3ccc(O)cc3)c3ccccc23)cc1,1,-7,0,9,8,17
CC(Sc1cccc[n+]1[O-])C(=O)Nc1ccc(Oc2ccccc2)cc1 (stereo not given),2,0,1,9,9,10
Fc1ccc(Nc2c(-c3ccco3)nc3ccccn23)cc1,10,-2,1,4,66*,12
O=C(Nc1ccccc1)Nc1ccc(Br)cc1F,5,6,0,20,1,13
COc1cccc(CN(c2ccc3c(c2)CCC3)S(=O)(=O)c2ccc(-n3cnnn3)c(OC)c2)c1,6,-12,7,15,66*,12
COc1cccc(OC)c1C(=O)NN1CCCCC1,5,0,1,35,-6,11
Nc1nc2ccccc2n1/N=C/c1ccc(-c2ccccc2)o1,0,-9,-1,29,10,7
CC(=O)Oc1ccc(Cn2cnc3cc4ccccc4cc32)cc1,0,2,0,19,58*,6
CN(CC(=O)Nc1ccc(N2CCOCC2)cc1)CC(=O)Nc1ccccc1C#N,8,-2,1,11,-4,6
O=C(C[n+]1cc(-c2ccccc2)n2c1CCCCC2)c1ccc(Br)cc1,-1,-8,0,27,99*,10
CC(C)Oc1cccc(-c2nnc(SCC(=O)Nc3ccc4c(c3)OCCO4)n2N)c1,2,1,0,21,0,41
COc1cccc(OCCOCC(O)CN2CCN(Cc3ccc(Cl)cc3)CC2)c1 (stereo not given),3,-5,2,9,52*,4
CCOC(=O)C1CCN(C(=O)CSc2ccccc2Cl)CC1,4,2,1,15,-1,10
Oc1ccccc1N=Nc1nc(-c2ccccc2)c(-c2ccccc2)[nH]1,-1,-3,0,19,100*,13
CC(=O)Nc1ccc(CN2CCCC(C(=O)c3ccc(C(F)(F)F)cc3)C2)cc1 (stereo not given),0,0,1,17,82*,5
COC(=O)c1cc(=O)n(Cc2ccc3c(c2)OCO3)c(=Nc2ccc(F)c(Cl)c2)s1,0,-14,0,14,100*,8
CCOC(=O)C1(CCCc2ccccc2)CCN(C2CCSCC2)CC1,-5,-1,-2,19,85*,11
SMILES,ABCG2 inh,PKD1 inh,ABCB1 inh,GSH bead fluor,Lmaj promast,Avidin bead fluor
CC(C)CN(CC(C)C)C1=N/C(=C\c2ccco2)C(=O)N1c1ccccc1,2,0,1,6,6,11
COc1ccccc1NC(=O)c1cc2cc(Br)ccc2cc1O,x,x,x,x,x,6
S=C(NCc1cccs1)NCC1CCCO1 (stereo not given),4,1,0,16,-5,10
Cc1cc(Cl)c(OCCCn2ccnc2)c(Br)c1,2,-4,1,13,17,5
O=C(O)C1CCCCC1C(=O)N1CC=C(c2ccccc2)CC1 (stereo not given),13,-9,1,19,61*,38
CCOc1nc(Nc2ccc(OC)c(Cl)c2)nc(N2CCN(c3ccc(OC)cc3)CC2)n1,18,-6,4,49,72*,11
CCCCn1c(N)c(S(=O)(=O)c2ccc(C)cc2)c2nc3ccccc3nc21,5,1,1,21,56*,3
Cc1nc2sc3c(c2c2nnc(SCC(=O)NCc4ccco4)n12)CCCC3,10,-7,3,47,9,10
CC(C)Cc1nc2ccccc2[nH]1,x,x,x,x,x,3
CCOc1ccc(N2C(=O)CC(Sc3ccccc3C(=O)O)C2=O)c([N+](=O)[O-])c1 (stereo not given),0,-3,0,15,-8,10
CC(NC(=S)NCCCN1CCOCC1)C12CC3CC(CC(C3)C1)C2 (stereo not given),1,1,1,14,86*,14
CCCOc1ccc(CSc2nnc(CCC)n2N)cc1,3,9,0,11,1,21
O=S(=O)(Nc1ncccn1)c1ccc(NC(=S)NCc2cccnc2)cc1,4,9,1,24,-7,9
CC(=O)n1cc([C@H]2C=C(C(=O)N3CCN(Cc4ccccc4)CC3)O[C@@H](OCCCCO)C2)c2ccccc21,21,4,3,18,11,6
CCOC(=O)c1nc(Nc2ccc(C(=O)O)cc2)c2ccccc2n1,3,4,1,6,-1,12
O=S(=O)(c1ccc(F)cc1)N1CN(Cc2ccco2)c2nc3ccccc3nc21,-2,-3,0,12,97*,14
O=C1/C(=C/c2ccc(Cl)cc2)NC(=S)N1Cc1cccnc1,-1,6,0,10,84*,4
COc1cc(SC)ccc1C(=O)Nc1ncc(C)s1,16,4,0,13,67*,11
COCCn1nnnc1CN1CCC(Cc2ccccc2)CC1,14,-6,2,24,-1,34
NNc1nc(-c2ccccc2)cs1,0,-11,0,20,90*,17

# Bioassay records from PubChem BioAssay.
